# Measured values: ChEMBL document CHEMBL1921722, “In vitro and in vivo evaluation of select kahalalide F analogs with antitumor and antifungal activities” (Bioorg Med Chem, 2011)
# Activity calls are given as the source filed them.
# How the values were obtained:
# SK-OV-3 [1] = test: Cytotoxicity against human SKOV3 cells assessed as cell growth at 80 nM by sulforhodamine B assay relative to control; type: functional; settings: read-out: Activity
# MDA-MB-435 = test: Cytotoxicity against human MDA-MB-435 cells by sulforhodamine B assay; type: functional
# How it was run: (§1)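 NCI Developmental Therapeutics Program 60-cell-line human tumor panel screen, run at NCI. A single-concentration pre-screen was followed by a five-concentration dose-response in 10-fold steps. GI50 is the concentration that reduces growth of treated cells to half that of untreated control cells. TGI is the concentration that completely halts growth.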
# COLO 205 = test: Cytotoxicity against human COLO205 cells assessed as cell growth at 8 uM by sulforhodamine B assay relative to control; type: functional; settings: read-out: Activity
# How it was run: (§2)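 Run at NCI in the DTP 60-cell-line human tumor panel by standard procedure. Compounds were first screened at a single concentration, then tested at five tenfold-spaced concentrations. GI50 is the concentration reducing treated-cell growth to half that of untreated controls; TGI is the concentration completely halting growth.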
# NCI/ADR-RES = test: Cytotoxicity against human NCI/ADR-RES cells assessed as cell growth at 80 nM by sulforhodamine B assay relative to control; type: functional; settings: read-out: Activity
# SK-MEL-2 = test: Cytotoxicity against human SK-MEL-2 cells assessed as cell growth at 8 uM by sulforhodamine B assay relative to control; type: functional; settings: read-out: Activity
# Malme-3M [2] = test: Cytotoxicity against human MALME-3M cells assessed as cell growth at 80 uM by sulforhodamine B assay relative to control; type: functional; settings: read-out: Activity
# OVCAR-8 [3] = test: Cytotoxicity against human OVCAR8 cells assessed as cell growth at 8 nM by sulforhodamine B assay relative to control; type: functional; settings: read-out: Activity
# SK-OV-3 [4] = test: Cytotoxicity against human SKOV3 cells assessed as cell growth at 8 nM by sulforhodamine B assay relative to control; type: functional; settings: read-out: Activity
# SF-539 = test: Cytotoxicity against human SF539 cells assessed as cell growth at 8 uM by sulforhodamine B assay relative to control; type: functional; settings: read-out: Activity
# DU-145 = test: Cytotoxicity against human DU145 cells assessed as cell growth at 80 nM by sulforhodamine B assay relative to control; type: functional; settings: read-out: Activity
# SR = test: Cytotoxicity against human SR cells by sulforhodamine B assay; type: functional; how it was run: as §1
# TK-10 [5] = test: Cytotoxicity against human TK10 cells assessed as cell growth at 8 uM by sulforhodamine B assay relative to control; type: functional; settings: read-out: Activity
# TK-10 [6] = test: Cytotoxicity against human TK10 cells assessed as cell growth at 800 nM by sulforhodamine B assay relative to control; type: functional; settings: read-out: Activity
# OVCAR-5 [7] = test: Cytotoxicity against human OVCAR5 cells assessed as cell growth at 80 nM by sulforhodamine B assay relative to control; type: functional; settings: read-out: Activity
# Malme-3M [8] = test: Cytotoxicity against human MALME-3M cells assessed as cell growth at 800 nM by sulforhodamine B assay relative to control; type: functional; settings: read-out: Activity
# U-251 = test: Cytotoxicity against human U251 cells by sulforhodamine B assay; type: functional; how it was run: as §1
# OVCAR-3 = test: Cytotoxicity against human OVCAR3 cells by sulforhodamine B assay; type: functional; how it was run: as §1
# HT-29 = test: Cytotoxicity against human HT-29 cells assessed as cell growth at 800 nM by sulforhodamine B assay relative to control; type: functional; settings: read-out: Activity
# A549 = test: Cytotoxicity against human A549 cells assessed as cell growth at 80 uM by sulforhodamine B assay relative to control; type: functional; settings: read-out: Activity; how it was run: as §2
# ACHN = test: Cytotoxicity against human ACHN cells assessed as cell growth at 800 nM by sulforhodamine B assay relative to control; type: functional; settings: read-out: Activity; how it was run: as §2
# SW-620 = test: Antitumor activity against human SW620 cells xenografted in mouse assessed as tumor cell killing at 4.7 mg/kg, ip qd for 4 days by MTT assay; type: functional, organism-based; design: dose 4.7 mg/kg
# How it was run: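 Hollow-fiber assay in mice. Tumor lines were grown in RPMI-1640 with 10% FBS and 2 mM glutamine. Cells at 2 × 10^6 cells/ml were loaded into 1 mm PVDF fibers (500,000 Da cutoff), heat-sealed at 2 cm and held 24–48 h at 37 °C, 5% CO2 before implantation. Compound was given IP. Fibers were collected the day after the fourth treatment for MTT (OD 540 nm, group means). A ≥50% cut in percent net growth versus vehicle counted as positive.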
# UACC-257 = test: Cytotoxicity against human UACC257 cells assessed as cell growth at 8 nM by sulforhodamine B assay relative to control; type: functional; settings: read-out: Activity
# NCI-H460 = test: Cytotoxicity against human NCI-H460 cells assessed as cell growth at 8 uM by sulforhodamine B assay relative to control; type: functional; settings: read-out: Activity
# PC-3 = test: Cytotoxicity against human PC3 cells assessed as cell growth at 80 uM by sulforhodamine B assay relative to control; type: functional; settings: read-out: Activity
# 786-0 = test: Cytotoxicity against human 786-0 cells assessed as cell growth at 8 nM by sulforhodamine B assay relative to control; type: functional; settings: read-out: Activity; how it was run: as §2
# EKVX = test: Cytotoxicity against human EKVX cells assessed as cell growth at 80 uM by sulforhodamine B assay relative to control; type: functional; settings: read-out: Activity
# A498 = test: Cytotoxicity against human A498 cells assessed as cell growth at 800 nM by sulforhodamine B assay relative to control; type: functional; settings: read-out: Activity; how it was run: as §2
# OVCAR-5 [9] = test: Cytotoxicity against human OVCAR5 cells assessed as cell growth at 80 uM by sulforhodamine B assay relative to control; type: functional; settings: read-out: Activity
# [10] = Acute toxicity in ip dosed athymic nude mouse assessed as mortality after 24 days; type: organism-based; settings: in vivo
# How it was run: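 Female athymic nude mice, non-tumored; single IP injection, one mouse per dose level, 400, 200 and 100 mg/kg first, then 50, 25 and 12.5 mg/kg. Dose volume 0.1 ml/10 g body weight. Body weight and survival monitored; animals sacrificed on >20% weight loss or other significant toxicity.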
# HOP-62 = test: Cytotoxicity against human HOP62 cells assessed as cell growth at 8 nM by sulforhodamine B assay relative to control; type: functional; settings: read-out: Activity
# SNB-19 = test: Cytotoxicity against human SNB19 cells by sulforhodamine B assay; type: functional; how it was run: as §1
# UACC-62 = test: Cytotoxicity against human UACC62 cells assessed as cell growth at 8 nM by sulforhodamine B assay relative to control; type: functional; settings: read-out: Activity
# OVCAR-8 [11] = test: Cytotoxicity against human OVCAR8 cells assessed as cell growth at 8 uM by sulforhodamine B assay relative to control; type: functional; settings: read-out: Activity
# SK-OV-3 [12] = test: Cytotoxicity against human SKOV3 cells assessed as cell growth at 800 nM by sulforhodamine B assay relative to control; type: functional; settings: read-out: Activity
# Hs-578T = test: Cytotoxicity against human Hs578T cells by sulforhodamine B assay; type: functional; how it was run: as §1
# RXF 393 = test: Cytotoxicity against human RXF393 cells assessed as cell growth at 8 uM by sulforhodamine B assay relative to control; type: functional; settings: read-out: Activity
# NCI-H522 = test: Cytotoxicity against human NCI-H522 cells assessed as cell growth at 8 nM by sulforhodamine B assay relative to control; type: functional; settings: read-out: Activity
smiles,measurement,setting,value
C/C=C1\NC(=O)[C@H](Cc2ccccc2)NC(=O)[C@@H](C(C)C)NC(=O)[C@@H]([C@@H](C)CC)NC(=O)[C@H](NC(=O)[C@H](NC(=O)[C@H](CCCNCc2ccc(F)c(C)c2)NC(=O)[C@H]2CCCN2C(=O)[C@H](NC(=O)[C@@H](NC(=O)[C@@H](NC(=O)[C@H](NC(=O)CCCC(C)C)C(C)C)[C@@H](C)O)C(C)C)C(C)C)[C@@H](C)CC)[C@@H](C)OC(=O)[C@H](C(C)C)NC1=O,growth at 0.08 µM,SK-OV-3 [1],105%
same,GI50,MDA-MB-435,1150 nM
same,TGI,MDA-MB-435; read-out: pTGI (converted),2190 nM
same,growth at 8 µM,COLO 205,-76%
same,growth at 0.08 µM,NCI/ADR-RES,88%
same,growth at 8 µM,SK-MEL-2,-80%
same,growth at 80 µM,Malme-3M [2],12%
same,growth at 0.008 µM,OVCAR-8 [3],107%
same,growth at 0.008 µM,SK-OV-3 [4],102%
same,growth at 8 µM,SF-539,-93%
same,growth at 0.08 µM,DU-145,87%
same,GI50,SR,1580 nM
same,LC50,SR,> 75900 nM
same,TGI,SR; read-out: pTGI (converted),3470 nM
same,growth at 8 µM,TK-10 [5],-71%
same,growth at 0.8 µM,TK-10 [6],101%
same,growth at 0.08 µM,OVCAR-5 [7],96%
same,growth at 0.8 µM,Malme-3M [8],102%
same,GI50,U-251,363 nM
same,LC50,U-251,3160 nM
same,TGI,U-251; read-out: pTGI (converted),1260 nM
same,GI50,OVCAR-3,437 nM
same,LC50,OVCAR-3,3470 nM
same,TGI,OVCAR-3; read-out: pTGI (converted),1480 nM
same,growth at 0.8 µM,HT-29,-52%
same,growth at 80 µM,A549,1%
same,growth at 0.8 µM,ACHN,81%
same,Activity,SW-620,inactive
same,growth at 0.008 µM,UACC-257,102%
same,growth at 8 µM,NCI-H460,-71%
same,growth at 80 µM,PC-3,-76%
same,growth at 0.008 µM,786-0,103%
same,growth at 80 µM,EKVX,-59%
same,growth at 0.8 µM,A498,96%
same,growth at 80 µM,OVCAR-5 [9],-98%
same,MTD at 576 h,[10],12.5 mg/kg
same,growth at 0.008 µM,HOP-62,101%
same,GI50,SNB-19,1290 nM
same,LC50 (concentration killing 50% of cells),SNB-19,4790 nM
same,TGI,SNB-19; read-out: pTGI (converted),2450 nM
same,growth at 0.008 µM,UACC-62,103%
same,growth at 8 µM,OVCAR-8 [11],-14%
same,growth at 0.8 µM,SK-OV-3 [12],-46%
same,LC50,Hs-578T,> 75900 nM
same,GI50,Hs-578T; read-out: GI50,217 nM
same,TGI,Hs-578T; read-out: TGI,665 nM
same,GI50,Hs-578T; read-out: pGI50 (converted),219 nM
same,TGI,Hs-578T; read-out: pTGI (converted),661 nM
same,growth at 8 µM,RXF 393,-61%
same,growth at 0.008 µM,NCI-H522,104%
